Assay results as given in ChEMBL document CHEMBL1139403, “Syntheses and anti-depressant activity of 5-amino-1, 3, 4-thiadiazole-2-thiol imines and thiobenzyl derivatives” (2008).

Assays:
[1] = tested on: Mus musculus; assay: Antidepressant activity in albino mouse assessed as decrease in immobility time at 10 mg/kg, ip after 60 mins by forced-swimming test relative to untreated control; format: functional; set-up: scale not given: the % may be the effect or the level left; conditions: route intraperitoneal
Method in brief: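 Albino mice given 10 mg/kg ip; forced swim in a vertical Plexiglas cylinder of water at 25 °C for 15 min, immobility plateauing after 5–6 min; % immobility calculated; mice dried in a heated enclosure (32 °C) afterwards.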

[2] = tested on: Mus musculus; assay: Neurotoxicity in albino mouse assessed as animal in lateral position at 10 mg/kg, ip administered 1 hr prior to ethanol challenge measured after 30 mins; format: functional; conditions: route intraperitoneal

Compound	Activity [1] [%]	Activity [2] [%]
Clc1ccc(/C=C/C(=N\c2nnc(SCc3ccc(Cl)cc3)s2)c2ccc(Cl)cc2)cc1	87.57	<50
CN(C)CCCN1c2ccccc2CCc2ccccc21 [IMIPRAMINE]	82	<50
Clc1ccc(/C=C/C(=N\c2nnc(SCc3ccccc3)s2)c2ccc(Cl)cc2)cc1	–	<50
COc1ccc(/C=C/C(=N\c2nnc(SCc3ccc(Cl)cc3)s2)c2ccc(Cl)cc2)cc1	84.23	<50
COc1ccc(/C=C/C(=N\c2nnc(SCc3ccccc3)s2)c2ccc(Cl)cc2)cc1	77.99	<50
